A selection: hits, their analogues and other compounds. The true share with any hit is near 3.5%.
RGS4 inh: inhibitors of human RGS4 | P49798 | HEK293 M3R/RGS4 inducible, Fluo-4 calcium flux; active compounds read high; triggered by carbachol at its EC20 | B-score at 10 µM | 310,000 tested, 0.45% active;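 active means B-score, a plate-corrected calcium signal, over three deviations above library mean, with baseline fluorescence within five deviations of library mean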;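 further: RGS4 expression induced by doxycycline in cells with stable M3 receptor; B-score is computed from the integrated fluorescence ratio over baseline after carbachol; higher B-score means a larger calcium signal and so more RGS4 inhibition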
Target sequence (P49798 whole entry, looked up): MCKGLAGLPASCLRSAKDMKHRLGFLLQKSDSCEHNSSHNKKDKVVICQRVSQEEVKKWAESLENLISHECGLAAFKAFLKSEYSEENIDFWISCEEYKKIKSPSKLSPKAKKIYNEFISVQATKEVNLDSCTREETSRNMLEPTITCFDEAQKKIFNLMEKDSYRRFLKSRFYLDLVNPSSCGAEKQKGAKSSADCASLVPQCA
MrgX1 allo act: allosterically activates human MrgX1 receptor signaling; Q96LB2; B-score at 10 µM; 310,000 tested, 0.63% active; MrgX1-HEK293, Fluo-4 calcium flux, FDSS; active compounds read high;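 active means plate-corrected calcium response at least 3 library SD above typical, normal starting fluorescence, not activating the receptor alone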;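 further: compound read alongside a low EC10 to EC30 dose of BAM8-22 agonist; peak minus trough fluorescence over baseline measured at the second addition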
Target sequence (Q96LB2 whole entry, looked up): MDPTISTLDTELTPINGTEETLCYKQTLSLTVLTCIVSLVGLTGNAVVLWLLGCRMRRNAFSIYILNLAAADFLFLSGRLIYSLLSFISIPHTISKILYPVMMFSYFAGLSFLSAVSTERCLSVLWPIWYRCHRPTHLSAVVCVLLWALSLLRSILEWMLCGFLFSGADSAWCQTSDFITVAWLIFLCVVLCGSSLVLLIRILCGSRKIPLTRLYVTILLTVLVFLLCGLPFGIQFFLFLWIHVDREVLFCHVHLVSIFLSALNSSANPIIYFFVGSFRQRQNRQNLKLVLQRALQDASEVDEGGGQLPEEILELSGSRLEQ
MrgX1 antagonist: human MrgX1 receptor antagonism, primary screen; B-score at 10 µM; Q96LB2; MRGX1-HEK293 calcium flux, Fluo-4, BAM8-22 antagonism; active compounds read low; 310,000 tested, 1.3% active;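 active means calcium-response B-score plate-corrected more than 3 library SD below zero, starting fluorescence within 5 deviations, no agonist response on first addition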;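 further: peak minus trough fluorescence over baseline after final BAM8-22 challenge near maximal dose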
MrgX1 ag: activates human MrgX1 receptor signaling | Q96LB2 | MrgX1-HEK293 cells, Fluo-4 calcium fluorescence, agonist mode; active compounds read high | B-score at 10 µM | 310,000 tested, 0.44% active | AID 588627;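 active means calcium response B-score plate-corrected fluorescence ratio at least 3 library SD, with starting fluorescence B-score inside 5 SD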
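System: HEK293 cells stably expressing human MrgX1 receptor; Dosing: test compound in the initial addition of three; Schedule: overnight plating, then 30 min 37 °C plus 30 min room-temperature dye loading; Detection: kinetic calcium dye fluorescence, Fluo-4 NW; Controls: per-plate positive and negative controls for Z′ factor.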
RGS4 pot: potentiators or activators of RGS4 | HEK293 M3R/inducible RGS4, carbachol calcium flux Fluo4; active compounds read low | B-score at 10 µM | 310,000 tested, 0.92% active | AID 463111;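 active means B-score of the integrated calcium signal more than 4 SD below the library mean, with starting fluorescence not abnormally high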;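 further: negative B-score means reduced calcium response which marks RGS4 activation or potentiation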
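Material: Inducible-RGS4 HEK293 cells carrying M3 receptor; also added: carbachol at ECmax as muscarinic agonist stimulus; incubation: compound preincubation 20 min at room temperature before agonist; signal: Fluo4-AM (2 µM) calcium-flux fluorescence, kinetic read; measure: integrated calcium ratio converted to B score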
MrgX1 antag conf: confirmation of human MrgX1 receptor antagonists; MrgX1-HEK293, BAM8-22 calcium flux, Fluo-4; active compounds read low; remaining BAM8-22 calcium response % of control (active compounds read low), % at 10 µM; 2,300 tested, 19% active; shares compounds with MrgX1 antagonist;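 active means remaining agonist calcium response no higher than 100% minus 3 SD of agonist-only control wells, with starting fluorescence near control levels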;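 further: agonist BAM8-22 given at a near maximal EC90 to ECmax level; peak minus minimum fluorescence divided by baseline after agonist addition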
HEK293 Ca flux: MrgX1 antagonist counter-screen hit in parental HEK293 cells | shares compounds with MrgX1 antagonist | fluorescence ratio F(max-min)/F0 at 10 µM | Fluo-4 calcium fluorescence, FDSS | 4,000 tested, 2% active;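 active means duplicate-averaged calcium fluorescence ratio at least three times the standard deviation of buffer wells, a nonspecific response in parental cells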
HEK293 Ca counter: activity in parental HEK293 cells without MrgX1 | shares compounds with MrgX1 antagonist | parental HEK293 calcium flux, Fluo-4 fluorescence ratio; active compounds read high | fluorescence ratio F(max-min)/F0 at 10 µM | 4,000 tested, 0.4% active | AID 624114;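 active means calcium fluorescence ratio, averaged over duplicates, at least 3 SD of the buffer-well ratio, meaning a nonspecific response in receptor-free cells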;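 further: untransfected parental HEK293 lacking MrgX1 used as counterscreen for MrgX1 allosteric activators; fluorescence change taken during the second addition on a kinetic imager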
HEK293 Ca cntr2: counter-screen for MrgX1 activators: effect in parental HEK293 cells. shares compounds with MrgX1 antagonist. AID 624115. fluorescence ratio F(max-min)/F0 at 10 µM. 4,000 tested, 8.7% active. Fluo-4 calcium fluorescence (FDSS); active compounds read high;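 active means calcium fluorescence ratio at least three times the spread of buffer wells, meaning a non-specific response in parental cells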
Starred values were filed as active, the others as inactive; i = inactive; . = no result shown.

SMILES | RGS4 inh | MrgX1 allo act | MrgX1 antagonist | MrgX1 ag | RGS4 pot | MrgX1 antag conf | HEK293 Ca flux | HEK293 Ca counter | HEK293 Ca cntr2
COc1ccc(CNC(=O)COc2cc3c(c4oc(=O)cc(C)c24)CCC(C)(C)O3)cc1OC | i | i | -4.7* | i | i | i | i | i | i
CCC(CO)n1c(=S)[nH]c2cc(OC)c(OC)cc2c1=O (centres undefined) | i | i | -4.6* | i | i | i | i | i | i
Cc1ccc(Cl)cc1NC(=O)C(=O)N1CCCCC1 | i | i | i | i | i | . | . | . | .
CN(C)S(=O)(=O)N(CC(=O)N1CCN(c2ccccc2)CC1)c1ccccc1 | i | i | i | i | i | . | . | . | .
CCc1ccc(NC(=O)C(C)OC(=O)C2CCC(=O)N2)cc1 (centres undefined) | i | i | i | i | i | . | . | . | .
Cc1cc(C(=O)NC(C)c2ccccc2)c2cc(F)ccc2n1 (centres undefined) | i | i | -5.4* | i | i | i | i | i | i
CC(C)Cc1ccc(C(C)C(=O)N2CCOCC2)cc1 (centres undefined) | i | i | i | i | i | . | . | . | .
O=C(CN(Cc1ccccc1)S(=O)(=O)c1ccc2c(c1)OCCO2)N/N=C/c1ccc(F)cc1 | i | i | i | i | i | . | . | . | .
CCN(C(=O)COC(=O)c1ccccc1SCC(=O)N1CCCC1)C1CCS(=O)(=O)C1 (centres undefined) | i | i | i | i | i | . | . | . | .
CCCCn1c(SCC(=O)Nc2cccc(OC)c2)nc2ccc(N3CCOCC3)cc2c1=O | i | i | -5.2* | i | i | i | i | i | i
O=C1O/C(=C/c2ccccc2)N=C1c1ccccc1 | i | i | -5* | i | i | i | i | i | i
Cc1cccc(C(=O)OCC(=O)N2CCC(c3ccccc3)=N2)c1O | i | i | i | i | i | . | . | . | .
Cc1ccc(C(=O)NCc2cccnc2)cc1S(=O)(=O)N1CCCCCC1 | i | i | i | i | i | . | . | . | .
CCc1ccc(NC(=O)Cc2ccc(NC3=NC4CS(=O)(=O)CC4S3)cc2)cc1 (centres undefined) | i | i | -6.1* | i | i | i | i | i | i
CC(OC(=O)CCN=C1NS(=O)(=O)c2ccccc21)C(=O)Nc1ccccc1F (centres undefined) | i | i | i | i | i | . | . | . | .
CCc1ccccc1NC(=O)CNC(=O)c1ccc(-n2cncn2)c([N+](=O)[O-])c1 | i | i | i | i | i | . | . | . | .
COc1ccccc1N1CCN(CC(O)c2ccc3cc[nH]c3c2)CC1 (centres undefined) | i | i | -9.8* | i | i | i | i | i | i
CCCCNC(=O)N1CCOCCOCCN(C(=O)NCCCC)CCOCC1 | i | i | -4.6* | i | i | i | i | i | i
COc1ccc(CCNC(=S)NCCc2ccc(OC)c(OC)c2)cc1OC | i | i | i | i | i | . | . | . | .
CCCCNC(=S)N(CCCO)Cc1cc2cc3c(cc2[nH]c1=O)OCCO3 | i | i | i | i | i | . | . | . | .
Cc1ccc(NC(=O)Cc2ccc(-c3ccccc3)cc2)nc1 | i | i | -8.1* | i | i | i | i | i | i
Cc1ccc(NC(=O)CCNS(=O)(=O)c2ccccc2)cc1S(=O)(=O)N1CCOCC1 | i | i | -6.7* | i | i | i | i | i | i
COC(=O)/C(=C\Nc1ccccc1N)c1ncc(C(F)(F)F)cc1Cl | i | i | -4.5* | i | i | i | i | i | i
Oc1c(/C=N/c2ccccn2)sc2ccccc12 | i | i | -6.7* | i | i | 69%* | i | i | i
O=C1CCc2cc(S(=O)(=O)N3CCN(c4ccccc4F)CC3)ccc2N1 | i | i | -5* | i | i | i | i | i | i
